Laboratory results reported in ChEMBL document CHEMBL1157082, “Sesquiterpenes from Oplopanax horridus” (J Nat Prod, 2010).
Converted amounts (≈) assume the structure as drawn.

Columns and labels:
[1] = test system: Mycobacterium tuberculosis; experiment: Antituberculosis activity against Mycobacterium tuberculosis Erdman by microplate alamar blue assay; format: functional
Method in brief: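 MIC read by microplate Alamar Blue assay against virulent M. tuberculosis Erdman (ATCC 35801). Rifampin served as positive control. Crude fractions were scored as percent inhibition at several concentrations, and pure isolates as MICs.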

Vero = experiment: Cytotoxicity against african green monkey Vero cells; format: cell-based; settings: chlorocebus sabaeus
Method in brief: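 IC50 in Vero cells, run alongside the MIC assay. Test concentrations were at or below 1% of the maximum achievable stock concentration in DMSO.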

[2] = test system: Mycobacterium tuberculosis; experiment: Antituberculosis activity against Mycobacterium tuberculosis H37Ra by microplate alamar blue assay; format: functional
[3] = Selectivity index, ratio of IC50 for african green monkey Vero cells to MIC for Mycobacterium tuberculosis Erdman; format: functional

In the case of `C=C[C@@H](O)C#CC#C[C@@H](O)/C=C\CCCCCCC` [FALCARINDIOL], the MIC [1] is reported as 6.2 µg/mL (≈ 23.8 µM) and the Activity (Vero) is reported as “Non-toxic”.
For `c1cc2c(cc1[C@H]1OC[C@H]3[C@@H]1CO[C@@H]3c1ccc3c(c1)OCO3)OCO2` [SESAMIN], the MIC [2] was greater than 200 µg/mL.
With `C=CC1(C)CC/C=C(/C)CCC(C(C)(C)O)O1` (stereo not given) [NEROPLOMACROL] the MIC [1] was greater than 128 µg/mL and the Activity (Vero) was “Non-toxic”.
In the case of `C=C[C@@](C)(O)CC[C@@H](O)[C@]1(C)CC[C@H](C(C)(C)O)O1` (relative stereo) [NEROPLOFUROL], the MIC [1] is reported as greater than 128 µg/mL and the Activity (Vero) is reported as “Non-toxic”.
With `CCCCCCC/C=C\[C@H](O)C#CC#C[C@@H](O)CC` [OPLOPANDIOL] the “Selectivity Index” value [3] was 6.2, the MIC [1] was 61.5 µg/mL (≈ 234 µM) and the Activity (Vero) was “Non-toxic”.
